Key:
HepG2 cells = experiment: MTT cytotoxicity assay, HepG2; assay type: cell-based; settings: Homo sapiens, HepG2, 24 h, read-out: IC50 HePG2
Method in brief: (§1)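 Cells (ATCC via VACSERA) grown in RPMI-1640 with 10% FBS, penicillin 100 units/mL and streptomycin 100 μg/mL, 37 °C, 5% CO2. Seeded at 1.0 × 10^4 cells/well and held 48 h, then exposed to a range of test compound concentrations for 24 h. MTT (5 mg/mL solution) added for 4 h, formazan dissolved in DMSO, absorbance 570 nm. Run in triplicate; IC50 calculated. 5-FU reference.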

MCF-7 cells = experiment: MTT cytotoxicity assay, MCF-7; assay type: cell-based; settings: Homo sapiens, MCF7, 24 h, read-out: IC50 MCF-7
Method in brief: as §1

PC3 cells = experiment: MTT cytotoxicity assay, PC3; assay type: cell-based; settings: Homo sapiens, PC-3, 24 h, read-out: IC50 PC3
Method in brief: as §1

HCT-116 cells = experiment: MTT cytotoxicity assay, HCT-116; assay type: cell-based; settings: Homo sapiens, HCT-116, 24 h, read-out: IC50 HCT-116
Method in brief: as §1

Pim-1 kinase = Pim-1 kinase (Homo sapiens, UniProt P11309); experiment: Pim-1 kinase inhibition, luminescent ADP-Glo kinase assay; assay type: biochemical
Pim-1 kinase, sequence (P11309 whole entry): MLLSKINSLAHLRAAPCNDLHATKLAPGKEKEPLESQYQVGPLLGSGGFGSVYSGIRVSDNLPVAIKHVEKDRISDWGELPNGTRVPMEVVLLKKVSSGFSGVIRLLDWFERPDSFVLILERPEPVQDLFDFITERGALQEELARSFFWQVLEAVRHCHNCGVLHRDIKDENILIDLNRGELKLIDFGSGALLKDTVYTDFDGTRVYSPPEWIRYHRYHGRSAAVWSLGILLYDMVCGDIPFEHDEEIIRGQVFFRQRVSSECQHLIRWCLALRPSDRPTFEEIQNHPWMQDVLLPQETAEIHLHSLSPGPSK

SMILES	IC50 (Pim-1 kinase)	fold less potent than quercetagetin (Pim-1 inhibition) (Pim-1 kinase)	times more potent than A (Pim-1 inhibition) (Pim-1 kinase)	IC50 (HepG2 cells)	IC50 (MCF-7 cells)	IC50 (PC3 cells)	IC50 (HCT-116 cells)
N#Cc1c(-c2cc3ccccc3nc2Cl)cc(-c2ccccc2)[nH]c1=O [3a, 4-(2-Chloroquinolin-3-yl)-2-oxo-6-phenyl-1,2-dihydropyridine-3-carbonitrile]	900 ± 40 nM	–	–	11.6 ± 0.57 µM	60 ± 2.93 µM	26.9 ± 1.28 µM	49.9 ± 2.36 µM
N#Cc1c(-c2cc3ccccc3nc2Cl)cc(-c2cccc(N)c2)[nH]c1=O [3b, 6-(3-Aminophenyl)-4-(2-chloroquinolin-3-yl)-2-oxo-1,2-dihydropyridine-3-carbonitrile]	850 ± 40 nM	–	–	12.4 ± 0.59 µM	42.4 ± 2.13 µM	18.4 ± 0.89 µM	30.9 ± 1.52 µM
COc1ccc(-c2cc(-c3cc4ccccc4nc3Cl)c(C#N)c(=O)[nH]2)cc1 [3c, 4-(2-Chloroquinolin-3-yl)-6-(4-methoxyphenyl)-2-oxo-1,2-dihydropyridine-3-carbonitrile]	790 ± 40 nM	–	–	14.1 ± 0.68 µM	25.4 ± 1.2 µM	25.8 ± 1.3 µM	18.3 ± 0.89 µM
N#Cc1c(-c2cc3ccccc3nc2Cl)cc(-c2ccc(Br)cc2)[nH]c1=O [3d, 6-(4-Bromophenyl)-4-(2-chloroquinolin-3-yl)-2-oxo-1,2-dihydropyridine-3-carbonitrile]	720 ± 30 nM	–	–	16.2 ± 0.77 µM	19.9 ± 0.96 µM	20.5 ± 0.97 µM	20 ± 0.99 µM
N#Cc1c(-c2cc3ccccc3nc2Cl)cc(-c2ccc(Cl)cc2Cl)[nH]c1=O [3e, 4-(2-Chloroquinolin-3-yl)-6-(2,4-dichlorophenyl)-2-oxo-1,2-dihydropyridine-3-carbonitrile]	2310 ± 110 nM	–	–	11.6 ± 0.57 µM	45.9 ± 2.18 µM	25.9 ± 1.25 µM	50.7 ± 2.5 µM
O=c1[nH]cc(F)c(=O)[nH]1 [5-FU, 5-fluorouracil, reference compound]	–	–	–	9.42 ± 0.46 µM	7.75 ± 0.37 µM	10.3 ± 0.5 µM	8.01 ± 0.39 µM

Continued, in another order:

IC50 (Pim-1 kinase)	fold less potent than quercetagetin (Pim-1 inhibition) (Pim-1 kinase)	times more potent than A (Pim-1 inhibition) (Pim-1 kinase)	SMILES	IC50 (HepG2 cells)	IC50 (MCF-7 cells)	IC50 (PC3 cells)	IC50 (HCT-116 cells)
1240 ± 60 nM	about 2 fold	–	N#Cc1c(-c2cc3ccccc3nc2Cl)cc(-c2ccccc2)nc1Cl [4a, 2-Chloro-4-(2-chloroquinolin-3-yl)-6-phenylnicotinonitrile]	10 ± 0.49 µM	75.7 ± 3.74 µM	35.3 ± 1.67 µM	50 ± 2.44 µM
630 ± 30 nM	–	–	N#Cc1c(-c2cc3ccccc3nc2Cl)cc(-c2cccc(N)c2)nc1Cl [4b, 6-(3-Aminophenyl)-2-chloro-4-(2-chloroquinolin-3-yl) nicotinonitrile]	12 ± 0.59 µM	19.2 ± 0.94 µM	15 ± 0.74 µM	20.2 ± 0.96 µM
610 ± 30 nM	–	–	COc1ccc(-c2cc(-c3cc4ccccc4nc3Cl)c(C#N)c(Cl)n2)cc1 [4c, 2-Chloro-4-(2-chloroquinolin-3-yl)-6-(4-methoxyphenyl) nicotinonitrile]	8.02 ± 0.38 µM	15.7 ± 0.78 µM	13.6 ± 0.67 µM	7.15 ± 0.35 µM
460 ± 20 nM	–	2 times	N#Cc1c(-c2cc3ccccc3nc2Cl)cc(-c2ccc(Br)cc2)nc1Cl [4d, 6-(4-Bromophenyl)-2-chloro-4-(2-chloroquinolin-3-yl) nicotinonitrile]	6.95 ± 0.34 µM	8.5 ± 0.42 µM	14.1 ± 0.7 µM	8.35 ± 0.42 µM
1420 ± 70 nM	~2.5 fold	–	N#Cc1c(-c2cc3ccccc3nc2Cl)cc(-c2ccc(Cl)cc2Cl)nc1Cl [4e, 2-Chloro-4-(2-chloroquinolin-3-yl)-6-(2,4-dichlorophenyl) nicotinonitrile]	11.5 ± 0.56 µM	55.5 ± 2.71 µM	35.1 ± 1.73 µM	65.1 ± 3.08 µM

Source: article PMC10249106 (ACS Omega, 2023)
